The nature of experiment [1]: Cytotoxicity against human 518A2 cells after 24 hrs by MTT assay. Type of experiment: functional, cell-based. To be noted: 518A2, 24 h. An outline of the steps:
(§1)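 MTT assay. Cells seeded and cultured 24 h, then exposed to compound for 24, 48 or 72 h. MTT added to a final 0.05% (HL-60, 518A2) or 0.1% (KB-V1, MCF-7) for 2 h. Formazan dissolved in 10% SDS/DMSO with 0.6% acetic acid; absorbance read at 570 nm against 630 nm background. Viability taken relative to untreated controls (100%). IC50 from concentration-response curves, mean ± SD of four independent experiments.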
Background: Tetrazolium assays rely on reduction of a dye to a coloured formazan, in cell work by metabolically active cells.

Experiment [2] can be described thus: Cytotoxicity against human 518A2 cells after 48 hrs by MTT assay. Type of experiment: functional, cell-based. To be noted: 518A2, 48 h. An outline of the steps: as §1
Experiment [3] can be described thus: Cytotoxicity against human 518A2 cells after 72 hrs by MTT assay. In kind it is functional, cell-based. To be noted: 518A2, 72 h. The method, boiled down: as §1
Experiment [4] relates to HL-60. Put plainly: Cytotoxicity against human HL60 cells after 24 hrs by MTT assay. Type of experiment: functional, cell-based. To be noted: HL-60, 24 h. An outline of the steps: as §1
Experiment [5] has as its system HL-60. Put plainly: Cytotoxicity against human HL60 cells after 48 hrs by MTT assay. Type of experiment: functional, cell-based. The conditions noted are these: HL-60, 48 h. An outline of the steps: as §1
Experiment [6] has as its system HL-60. Put plainly: Cytotoxicity against human HL60 cells after 72 hrs by MTT assay. The conditions noted are these: HL-60, 72 h. In kind it is functional, cell-based. An outline of the steps:
as §1

Experiment [7] can be described thus: Cytotoxicity against human vinblastine-resistant KBV1 cells after 24 hrs by MTT assay. Type of experiment: functional, cell-based. The conditions noted are these: KB-V1, 24 h. The method, boiled down:
as §1

Experiment [8] is described as follows: Cytotoxicity against human vinblastine-resistant KBV1 cells after 48 hrs by MTT assay. In kind it is functional, cell-based. The conditions noted are these: KB-V1, 48 h. The method, boiled down: as §1
Experiment [9] can be described thus: Cytotoxicity against human vinblastine-resistant KBV1 cells after 72 hrs by MTT assay. In kind it is functional, cell-based. To be noted: KB-V1, 72 h. The method, boiled down:
as §1

The test system of experiment [10] is MCF7. Put plainly: Cytotoxicity against human topotecan-resistant MCF7 cells after 24 hrs by MTT assay. In kind it is functional, cell-based. To be noted: MCF7, 24 h. An outline of the steps:
as §1

Experiment [11] relates to MCF7. Put plainly: Cytotoxicity against human topotecan-resistant MCF7 cells after 48 hrs by MTT assay. In kind it is functional, cell-based. To be noted: MCF7, 48 h. The method, boiled down:
as §1

Experiment [12] relates to MCF7. Put plainly: Cytotoxicity against human topotecan-resistant MCF7 cells after 72 hrs by MTT assay. To be noted: MCF7, 72 h. In kind it is functional, cell-based. The method, boiled down:
as §1

Experiment [13] has as its system 518A2. Put plainly: Induction of apoptosis in human 518A2 cells assessed as appearance of intact mitochondria in cytosol at 5 uM after 6 hrs using JC1 dye relative to control. In kind it is functional. The method, boiled down: (§2)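 Mitochondrial membrane potential measured with JC-1. Cells exposed to 5 µM compound for 6 or 18 h, pelleted at 400 g, stained with 0.2× JC-1 at 37 °C for 15 min (HL-60) or 35 min (518A2), washed and resuspended in PBS. Red fluorescence (ex 585/em 590 nm) and green (ex 510/em 527 nm) read; red/green ratio relative to untreated controls (100%). Mean ± SD, four independent experiments.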

Experiment [14] relates to 518A2. Put plainly: Induction of apoptosis in human 518A2 cells assessed as appearance of intact mitochondria in cytosol at 5 uM after 18 hrs using JC1 dye relative to control. Type of experiment: functional. An outline of the steps:
as §2

For experiment [15], the system named is HL-60. Put plainly: Induction of apoptosis in human HL60 cells assessed as appearance of intact mitochondria in cytosol at 5 uM after 6 hrs using JC1 dye relative to control. In kind it is functional. An outline of the steps:
as §2

Experiment [16] relates to HL-60. Put plainly: Induction of apoptosis in human HL60 cells assessed as appearance of intact mitochondria in cytosol at 5 uM after 18 hrs using JC1 dye relative to control. Type of experiment: functional. An outline of the steps:
as §2

Experiment [17] in a line: Cytotoxicity against human 518A2 cells assessed as increase in ROS production at 5 uM after 24 hrs by NBT reduction assay relative to control. Type of experiment: functional. An outline of the steps:
(§3)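 NBT assay. HL-60 cells (0.5×10⁶/mL) or trypsinised 518A2 cells (5×10⁴/mL) pre-incubated 24 h at 37 °C, then given compound at a final 5 µM for 24 or 72 h. Medium removed; cells incubated with 0.1% NBT for 1 h (HL-60) or 4 h (518A2). Diformazan dissolved in 2 M KOH/DMSO; A630 read against 405 nm. Given as % of untreated controls; double quadruplicates.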

Experiment [18] is described as follows: Cytotoxicity against human 518A2 cells assessed as increase in ROS production at 5 uM after 72 hrs by NBT reduction assay relative to control. In kind it is functional. The method, boiled down: as §3
In experiment [19] the test system is HL-60. Put plainly: Cytotoxicity against human HL60 cells assessed as increase in ROS production at 5 uM after 24 hrs by NBT reduction assay relative to control. In kind it is functional. The method, boiled down: as §3
Experiment [20] concerns HL-60. Put plainly: Cytotoxicity against human HL60 cells assessed as increase in ROS production at 5 uM after 72 hrs by NBT reduction assay relative to control. Type of experiment: functional. The method, boiled down: as §3

One may read the IC50 as the concentration at which inhibition is half-maximal. A low value points to greater potency in that assay.

`COc1cccc2c1C(=O)c1c(O)c3c(c(O)c1C2=O)C[C@@](O)(/C(CO)=N/NC(=O)CCCCCCCC(=O)O[C@@H]1C[C@H](C)CC[C@H]1C(C)C)C[C@@H]3O[C@H]1C[C@H](N)[C@H](O)[C@H](C)O1.Cl`: the IC50 was 0.82 µM in experiment [1]; 0.51 µM in experiment [2]; 0.46 µM in [3]; 0.4 µM in the experiment on HL-60 [4]; 0.49 µM with HL-60 [5]; 0.37 µM with HL-60 [6]. The IC50 in experiment [7] is 79.6 µM; in experiment [8], 21.5 µM; in experiment [9], 21.8 µM; in the experiment with MCF7 [10], 10.2 µM; in the experiment with MCF7 [11] it was 7.2 µM; with MCF7 [12], 4.3 µM. In addition, the Activity in the experiment on 518A2 [13] is recorded as 83%; with 518A2 [14] it was 72%; with HL-60 [15] it was 84%; with HL-60 [16] it was 68%; in [17] it was 1.4%; in experiment [18], 1.3%. Further, the results for the Activity in the experiment with HL-60 [19] and in the experiment on HL-60 [20] were 1% and 6.8%, respectively.
Turning to `COc1cccc2c1C(=O)c1c(O)c3c(c(O)c1C2=O)C[C@@](O)(/C(CO)=N/NC(=O)CCCCCCCCCCC(=O)O[C@H]1C[C@H]2CC[C@]1(C)C2(C)C)C[C@@H]3O[C@H]1C[C@H](N)[C@H](O)[C@H](C)O1.Cl`, the 50% inhibitory concentration (IC50) in [1] is 0.57 µM; in [2], 0.23 µM; in [3] it was 0.19 µM; with HL-60 [4], 0.23 µM; in the experiment on HL-60 [5] it was 0.19 µM; with HL-60 [6], 0.13 µM. Moreover, the IC50 came out at 68.8 µM in experiment [7]; 20.7 µM in [8]; 24.2 µM in experiment [9]; 6.3 µM in the experiment on MCF7 [10]; 3.8 µM in the experiment on MCF7 [11]; 1.8 µM in the experiment with MCF7 [12]. The Activity in the experiment on 518A2 [13] amounted to 66%; in the experiment on 518A2 [14] it was 73%; in the experiment with HL-60 [15], 78%; in the experiment on HL-60 [16], 65%; in [17], 2.7%; in [18] it was 3.8%. In addition, the results for the Activity with HL-60 [19] and with HL-60 [20] were 1.8% and 7.9%, respectively.
On to `CCCCCCCC/C=C\CCCCCCCC(=O)N/N=C(\CO)[C@]1(O)Cc2c(O)c3c(c(O)c2[C@@H](O[C@H]2C[C@H](N)[C@H](O)[C@H](C)O2)C1)C(=O)c1c(OC)cccc1C3=O.Cl` [DOXORUBICIN OLEYLHYDRAZONE HYDROCHLORIDE], for which the IC50 in experiment [1] came to 0.67 µM; in experiment [2] it was 0.39 µM; in experiment [3], 0.42 µM; in the experiment with HL-60 [4], 1.2 µM; with HL-60 [5] it was 0.56 µM; in the experiment with HL-60 [6], 0.56 µM. Besides, the IC50 in [7] came to 32.5 µM; in experiment [8], 17.7 µM; in experiment [9] it was 12.7 µM; in the experiment with MCF7 [10], 14.6 µM; in the experiment with MCF7 [11], 6.2 µM; in the experiment on MCF7 [12], 6.6 µM. In addition, the Activity turned out to be 96% with 518A2 [13]; 99% with 518A2 [14]; 103% in the experiment with HL-60 [15]; 104% in the experiment on HL-60 [16]; 2.8% in experiment [17]; 4.4% in [18]. Further, the Activity is 0.6% in the experiment on HL-60 [19] and 4% in the experiment with HL-60 [20].
Turning to `COc1cccc2c1C(=O)c1c(O)c3c(c(O)c1C2=O)C[C@@](O)(/C(CO)=N/NC(=O)CCCCC(=O)O[C@@H]1C[C@H](C)CC[C@H]1C(C)C)C[C@@H]3O[C@H]1C[C@H](N)[C@H](O)[C@H](C)O1.Cl`, the IC50 in experiment [1] amounted to 1.2 µM; in [2], 0.42 µM; in experiment [3], 0.32 µM; in the experiment with HL-60 [4], 0.39 µM; with HL-60 [5], 0.33 µM; in the experiment on HL-60 [6], 0.33 µM. The IC50 in experiment [7] was greater than 100 µM; in experiment [8] it was 34.9 µM; in experiment [9] it was 23.3 µM; in the experiment with MCF7 [10], 6.7 µM; in the experiment on MCF7 [11], 4.7 µM; with MCF7 [12], 2.4 µM. In addition, the Activity in the experiment with 518A2 [13] was 82%; in the experiment with 518A2 [14] it was 79%; in the experiment with HL-60 [15], 93%; in the experiment with HL-60 [16], 66%; in [17], 2.2%; in [18], 1.5%. In addition, the Activity was 1% in the experiment with HL-60 [19] and 5.7% with HL-60 [20].
For `CCCCC/C=C\C/C=C\CCCCCCCC(=O)N/N=C(\CO)[C@]1(O)Cc2c(O)c3c(c(O)c2[C@@H](O[C@H]2C[C@H](N)[C@H](O)[C@H](C)O2)C1)C(=O)c1c(OC)cccc1C3=O.Cl` [DOXORUBICIN LINOLEYLHYDRAZONE HYDROCHLORIDE], the IC50 worked out at 2.9 µM in experiment [1]; 1.8 µM in experiment [2]; 1.6 µM in experiment [3]; 5.6 µM with HL-60 [4]; 2.8 µM with HL-60 [5]; 3.8 µM with HL-60 [6]. Also, the 50% inhibitory concentration (IC50) in experiment [7] was 29.6 µM; in [8], 18.7 µM; in [9], 19.7 µM; in the experiment on MCF7 [10], 40.5 µM; in the experiment with MCF7 [11] it was 20.3 µM; in the experiment with MCF7 [12] it was 9.9 µM. Moreover, the Activity in the experiment with 518A2 [13] is on record as 80%; in the experiment with 518A2 [14] it was 97%; with HL-60 [15], 88%; in the experiment on HL-60 [16], 87%; in experiment [17], 1.6%; in [18], 2.3%. Further, the Activity with HL-60 [19] was 0.4%; with HL-60 [20] it was 1.4%.

Values taken from ChEMBL document CHEMBL1157852, “Modulation of doxorubicin activity in cancer cells by conjugation with fatty acyl and terpenyl hydrazones” (Eur J Med Chem, 2010).
